Data taken from ChEMBL document CHEMBL1165988, “Dithiolopyrrolone antibiotic formation induced by adding valeric acid to the culture broth of Saccharothrix algeriensis” (2010).
≈ marks a conversion by molar mass, not a printed value.

What was measured:
Type in all cases: functional
Bacillus subtilis = assay: Antimicrobial activity against Bacillus subtilis ATCC 6633 after 24 to 48 hrs by agar dilution method
Summary of the method: (§1)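 MIC determined by conventional agar dilution on ISP2 medium; bacterial plates incubated at 37 °C and read for growth inhibition after 24-48 h; each test repeated four times.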

Heyndrickxia coagulans = assay: Antimicrobial activity against Bacillus coagulans CIP 6625 after 24 to 48 hrs by agar dilution method; summary of the method: as §1
Micrococcus luteus = assay: Antimicrobial activity against Micrococcus luteus ATCC 9314 after 24 to 48 hrs by agar dilution method; summary of the method: as §1
Staphylococcus aureus = assay: Antimicrobial activity against Staphylococcus aureus CIP 7625 after 24 to 48 hrs by agar dilution method; summary of the method: as §1
Listeria monocytogenes = assay: Antimicrobial activity against Listeria monocytogenes CIP 82110 after 24 to 48 hrs by agar dilution method; summary of the method: as §1
Escherichia coli = assay: Antimicrobial activity against Escherichia coli ATCC 10536 after 24 to 48 hrs by agar dilution method; summary of the method: as §1
Klebsiella pneumoniae = assay: Antimicrobial activity against Klebsiella pneumoniae CIP 82.91 after 24 to 48 hrs by agar dilution method; summary of the method: as §1
Salmonella enterica = assay: Antimicrobial activity against Salmonella enterica CIP 81.3 after 24 to 48 hrs by agar dilution method; summary of the method: as §1
Pseudomonas aeruginosa = assay: Antimicrobial activity against Pseudomonas aeruginosa CIP A22 after 24 to 48 hrs by agar dilution method; summary of the method: as §1
[1] = tested on: Agrobacterium tumefaciens; assay: Antimicrobial activity against Agrobacterium tumefaciens no. 2410 LB after 24 to 48 hrs by agar dilution method; summary of the method: as §1
Umbelopsis ramanniana = assay: Antimicrobial activity against Mucor ramannianus NRRL 1829 after 48 to 72 hrs by agar dilution method
Summary of the method: (§2)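 Filamentous fungi and yeasts tested by conventional agar dilution on ISP2 medium to give MIC; plates incubated at 28 °C and read after 48-72 h; each test repeated four times.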

Penicillium expansum = assay: Antimicrobial activity against Penicillium expansum after 48 to 72 hrs by agar dilution method; summary of the method: as §2
Aspergillus carbonarius = assay: Antimicrobial activity against Aspergillus carbonarius M333 after 48 to 72 hrs by agar dilution method; summary of the method: as §2
Fusarium oxysporum = assay: Antimicrobial activity against Fusarium oxysporum f.sp. lini (Foln 3-5) after 48 to 72 hrs by agar dilution method; summary of the method: as §2
Fusarium verticillioides = assay: Antimicrobial activity against Fusarium moniliforme after 48 to 72 hrs by agar dilution method; summary of the method: as §2
Fusarium equiseti = assay: Antimicrobial activity against Fusarium equiseti after 48 to 72 hrs by agar dilution method; summary of the method: as §2
Fusarium culmorum = assay: Antimicrobial activity against Fusarium culmorum after 48 to 72 hrs by agar dilution method; summary of the method: as §2
Fusarium graminearum = assay: Antimicrobial activity against Fusarium graminearum after 48 to 72 hrs by agar dilution method
Summary of the method: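 Agar dilution MIC on ISP2 medium; fungal plates incubated 48-72 h at 28 °C; each test repeated four times.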

Candida albicans = assay: Antimicrobial activity against Candida albicans IPA 200 after 48 to 72 hrs by agar dilution method; summary of the method: as §2
Saccharomyces cerevisiae = assay: Antimicrobial activity against Saccharomyces cerevisiae ATCC 4226 after 48 to 72 hrs by agar dilution method; summary of the method: as §2

SMILES	MIC (Bacillus subtilis) [µg/mL]	MIC (Heyndrickxia coagulans) [µg/mL]	MIC (Micrococcus luteus) [µg/mL]	MIC (Staphylococcus aureus) [µg/mL]	MIC (Listeria monocytogenes) [µg/mL]	MIC (Escherichia coli) [µg/mL]	MIC (Klebsiella pneumoniae) [µg/mL]	MIC (Salmonella enterica) [µg/mL]	MIC (Pseudomonas aeruginosa) [µg/mL]	MIC [1] [µg/mL]	MIC (Umbelopsis ramanniana) [µg/mL]	MIC (Penicillium expansum) [µg/mL]	MIC (Aspergillus carbonarius) [µg/mL]	MIC (Fusarium oxysporum) [µg/mL]	MIC (Fusarium verticillioides) [µg/mL]	MIC (Fusarium equiseti) [µg/mL]	MIC (Fusarium culmorum) [µg/mL]	MIC (Fusarium graminearum) [µg/mL]	MIC (Candida albicans) [µg/mL]	MIC (Saccharomyces cerevisiae) [µg/mL]
CCC(=O)Nc1c2sscc-2n(C)c1=O [AUREOTHRICIN]	20 (≈ 82.5 µM)	20 (≈ 82.5 µM)	20 (≈ 82.5 µM)	100 (≈ 413 µM)	> 100	75 (≈ 310 µM)	> 100	> 100	> 100	> 100	20 (≈ 82.5 µM)	20 (≈ 82.5 µM)	40 (≈ 165 µM)	40 (≈ 165 µM)	75 (≈ 310 µM)	20 (≈ 82.5 µM)	20 (≈ 82.5 µM)	75 (≈ 310 µM)	75 (≈ 310 µM)	40 (≈ 165 µM)
Cn1c2cssc-2c(NC=O)c1=O [FORMYLPYRROTHINE]	2 (≈ 9.33 µM)	2 (≈ 9.33 µM)	3 (≈ 14 µM)	2 (≈ 9.33 µM)	20 (≈ 93.3 µM)	40 (≈ 187 µM)	> 100	> 100	> 100	> 100	10 (≈ 46.7 µM)	3 (≈ 14 µM)	50 (≈ 233 µM)	30 (≈ 140 µM)	75 (≈ 350 µM)	10 (≈ 46.7 µM)	10 (≈ 46.7 µM)	40 (≈ 187 µM)	75 (≈ 350 µM)	75 (≈ 350 µM)
CCCCC(=O)Nc1c2sscc-2n(C)c1=O [VALERYLPYRROTHINE]	20 (≈ 74 µM)	20 (≈ 74 µM)	40 (≈ 148 µM)	75 (≈ 277 µM)	> 100	> 100	> 100	> 100	> 100	> 100	10 (≈ 37 µM)	20 (≈ 74 µM)	20 (≈ 74 µM)	50 (≈ 185 µM)	75 (≈ 277 µM)	20 (≈ 74 µM)	20 (≈ 74 µM)	75 (≈ 277 µM)	20 (≈ 74 µM)	10 (≈ 37 µM)
